Screens deposited in PubChem BioAssay by several laboratories.
STAT1 inh – STAT1 signaling inhibitors, primary screen, cell-based, HTS, luciferase reporter. NIH 3T3 STAT1-luciferase reporter, IFN-gamma, luminescence. inhibition, % at 5.5 µM. hit rate 0.35% among 200,000. AID 920, 2007;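 active means inhibition above a set limit, the mean inhibition across all tested compounds plus 3 SD, cut at about 34% in these data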
NF-kB expr up – activators of NF-kB expression in neurons, primary screen, cell-based, HTS; human neuronal cells, NF-kB reporter expression; active compounds read high; hit rate 1.6% among 190,000; fold change at 12.5 µM; in the data active means fold change above about 3.3
STAT1 activator – STAT1 signaling activators, primary screen, cell-based, HTS, luciferase reporter. NIH 3T3 STAT1-luciferase reporter, IFN-gamma, luminescence; 100% = IFN-gamma alone, no compound. activation (% of control), % at 5.5 µM. hit rate 2.6% among 200,000. AID 932, 2007;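 active means activation above the screen-wide mean activation plus 3 SD, cut at about 130% in these data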
STAT3 inh-1 – IL-6 driven STAT3 reporter inhibitors, primary screen, U3A cells, luciferase, luminescence, MLSCN library. IL-6 STAT3-luciferase reporter; host cell line lacks STAT1. hit rate 0.89% among 190,000. AID 862, 2007. inhibition, % at 5.5 µM;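 active means inhibition above the mean inhibition across all screened compounds plus 3 SD, cut at about 44% in these data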
APP 5'UTR act – activators of APP 5'UTR luciferase reporter, primary screen, SH-SY5Y cells | SH-SY5Y APP 5'UTR luciferase reporter, luminescence; zero percent = DMSO vehicle wells | activation, % at 2 µM | hit rate 1% among 190,000 | AID 1276, 2008;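 active means activation above a set limit, based on mean plus 3 SD of controls, cut at about 140% in these data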
STAT3 activator – IL-6 driven STAT3 reporter potentiators, primary screen, U3A cells, luciferase, luminescence, MLSCN library. AID 871, 2007. hit rate 0.91% among 190,000. activation (% of control), % at 5.6 µM. IL-6 STAT3-luciferase reporter; 100% = signal with IL-6 EC80 alone;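 active means activation above the screen-wide mean of compound activation plus 3 SD, cut at about 130% in these data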
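Material: STAT3-luciferase reporter U3A cells. Controls: IL-6-treated wells, 100% activation. Read-out: % activation versus median of IL-6-stimulated wells. Probe or stimulus: IL-6 stimulus at 33 ng/mL final. Timing: compound 1 h, then IL-6 6 h at 37 °C. Signal: reporter luminescence signal.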
STAT3 inh-2 – STAT3 reporter inhibitors, retest of hits, confirmation, U3A cells, luciferase, luminescence | shares compounds with STAT3 inh-1 | IL-6 STAT3 luciferase reporter; cell line lacks STAT1 | inhibition, % at 5.7 µM | hit rate 45% among 1,200;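 active means inhibition above the hit cutoff computed for the primary STAT3 screen, cut at about 44% in these data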
NFkB inh STAT3ct – NF-kB reporter inhibitors in human cells, confirmation, counter-screen for STAT3 inhibitor project, cell-based, HEK293T, luciferase, TNF-alpha stimulus. shares compounds with STAT3 inh-1. TNF-alpha induced. inhibition, % at 5.7 µM. hit rate 36% among 1,200. AID 1308, 2008;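 active means inhibition above the mean of solvent-only control wells plus 3 SD, cutoff set per campaign, cut at about 13% in these data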
STAT1 inh STAT3c – STAT1 reporter inhibitors, IFN-gamma induced, confirmation, counter-screen for STAT3 inhibitor project, cell-based, NIH 3T3, luciferase luminescence. hit rate 27% among 1,200. shares compounds with STAT3 inh-1. NIH 3T3 STAT1-luciferase reporter. inhibition, % at 5.7 µM;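 active means inhibition above the mean plus 3 SD of solvent-only control wells, limit set per screening run, cut at about 16% in these data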
Each line names hits and unclear results; the compound was inactive in the other large screens (follow-up assays come after a bar, where shown). A selection: hits, their analogues and other compounds. The true share with any hit is near 4.9%.

O=C(Nc1nsc(-c2ccccc2)n1)c1cccs1	NF-kB expr up 4.2, STAT1 activator 148, STAT3 inh-1 45, APP 5'UTR act 149 | STAT3 inh-2 inactive | NFkB inh STAT3ct inactive | STAT1 inh STAT3c inactive
COc1ccc2cc(-c3cc(C(=O)OCC(=O)Nc4c(C)n(C)n(-c5ccccc5)c4=O)c4ccccc4n3)ccc2c1	NF-kB expr up 3.4, STAT3 inh-1 47 | STAT3 inh-2 56 | NFkB inh STAT3ct inactive | STAT1 inh STAT3c inactive
Cn1nc(CC(=O)Nc2cccc3ncccc23)c2ccccc2c1=O	STAT3 inh-1 46 | STAT3 inh-2 inactive | NFkB inh STAT3ct inactive | STAT1 inh STAT3c 17
O=C(Nc1ccc(S(=O)(=O)N2CCCCC2)cc1)c1ccc(CN2CCOCC2)cc1	STAT3 inh-1 82.8 | STAT3 inh-2 79.8 | NFkB inh STAT3ct 28.6 | STAT1 inh STAT3c inactive
O=C(Cn1cnc2ccccc21)Nc1ccc(SC(F)F)cc1	STAT3 inh-1 73 | STAT3 inh-2 65 | NFkB inh STAT3ct 21 | STAT1 inh STAT3c inactive
COc1ccc(NC(=O)C2=Cc3ccccc3OC2)cc1	NF-kB expr up 9.52, STAT3 inh-1 58.0, APP 5'UTR act 157.3 | STAT3 inh-2 inactive | NFkB inh STAT3ct inactive | STAT1 inh STAT3c inactive
O=C(N/N=C/c1ccncc1)c1ccc2c(c1)OCO2	none
c1cc(-c2cccs2)nc(-c2cccs2)c1	none
Cc1nc(NCCc2ccc(S(N)(=O)=O)cc2)c2c(C)c(C)sc2n1	STAT3 inh-1 54.5 | STAT3 inh-2 47.9 | NFkB inh STAT3ct inactive | STAT1 inh STAT3c 30.0
Cc1nn(C)c(C(=O)NCc2ccc(Cl)cc2)c1Cl	STAT3 inh-1 56 | STAT3 inh-2 65 | NFkB inh STAT3ct 14 | STAT1 inh STAT3c 20
CC(C)C(=O)Nc1ccc(NC(=O)c2ccccn2)cn1	STAT3 inh-1 53 | STAT3 inh-2 inactive | NFkB inh STAT3ct inactive | STAT1 inh STAT3c inactive
C/C(=N/NC(=O)c1cccs1)c1c(C)[nH]n(-c2nc3ccccc3s2)c1=O	STAT3 inh-1 56 | STAT3 inh-2 inactive | NFkB inh STAT3ct inactive | STAT1 inh STAT3c inactive
O=C(NCc1ccco1)c1cnc2sccn2c1=O	none
Cc1ccc(C(=O)OCC(=O)Nc2ccccc2Sc2ccccc2)cc1C	none
COc1ccc(N(C)S(=O)(=O)c2cccc(C(=O)N(C)Cc3ccc(C)o3)c2)cc1	none
CCc1nnc(NC(=O)c2ccc(OC)cc2OC)s1	STAT1 activator 143.1, STAT3 inh-1 48.8 | STAT3 inh-2 inactive | NFkB inh STAT3ct inactive | STAT1 inh STAT3c inactive
Cc1csc2ncnc(NCCc3ccccn3)c12	STAT1 inh 35, STAT3 inh-1 72 | STAT3 inh-2 75 | NFkB inh STAT3ct 25 | STAT1 inh STAT3c 24
Clc1cccc2c1CCN(Cc1nc(-c3cnccn3)no1)C2	none
O=C(NC1=NC2CCCCC2N1)c1ccccc1 (centres undefined)	STAT3 inh-1 49.2 | STAT3 inh-2 inactive | NFkB inh STAT3ct inactive | STAT1 inh STAT3c inactive
O=C(Nc1ccc(N2CCN(C(=O)c3ccc(Cl)cc3)CC2)cc1)c1ccc2c(c1)OCCO2	STAT3 inh-1 86.7 | STAT3 inh-2 78.7 | NFkB inh STAT3ct 28.7 | STAT1 inh STAT3c inactive
CC1(C)CC(=O)c2sc(NC(=O)c3cccs3)nc2C1	NF-kB expr up 3.4, STAT3 inh-1 44 | STAT3 inh-2 inactive | NFkB inh STAT3ct inactive | STAT1 inh STAT3c inactive
Cc1cnc(NC(=O)c2nn(C)cc2[N+](=O)[O-])s1	STAT3 inh-1 58.5 | STAT3 inh-2 inactive | NFkB inh STAT3ct inactive | STAT1 inh STAT3c inactive
COC(=O)C1=C(N)Oc2cc(C)n(Cc3cccnc3)c(=O)c2C1c1cccc(OC)c1OC (centres undefined)	none
CCOC(=O)CN1CC23C=CC(O2)C(C(=O)Nc2ccc(C(C)=O)cc2)C3C1=O (centres undefined)	none
Brc1ccc2[nH]c3c(N4CCc5ccccc5C4)ncnc3c2c1	none
CCCOc1ccc(/C=N/NC(=S)Nc2ccccc2[N+](=O)[O-])c(O)c1	STAT3 inh-1 92.0 | STAT3 inh-2 48.5 | NFkB inh STAT3ct inactive | STAT1 inh STAT3c inactive
Cc1ccc(C(=O)Nc2ccnc(-c3cccnc3)n2)cc1	none
COc1ccc(CNC(=O)Cc2nn(C)c(=O)c3ccccc23)cc1	STAT3 inh-1 51 | STAT3 inh-2 48 | NFkB inh STAT3ct 13 | STAT1 inh STAT3c 25
Cc1ccsc1C(=O)Nc1ccc2c(c1)OCCO2	NF-kB expr up 6.24, STAT3 inh-1 55.2 | STAT3 inh-2 inactive | NFkB inh STAT3ct inactive | STAT1 inh STAT3c inactive
COC(=O)c1cc(NC(=O)Cc2ccccc2[N+](=O)[O-])cc(C(=O)OC)c1	none
O=C(Cc1c(O)c2ccccc2[nH]c1=O)NC1CCCCCC1	none
Cc1ccc(OCc2nc(-c3cccs3)no2)c([N+](=O)[O-])c1	NF-kB expr up 11, STAT3 inh-1 50, APP 5'UTR act 198 | STAT3 inh-2 inactive | NFkB inh STAT3ct inactive | STAT1 inh STAT3c inactive
Cn1c(-c2ccccc2)cnc1SCC(=O)N1CCCCC1	STAT3 inh-1 66 | STAT3 inh-2 inactive | NFkB inh STAT3ct inactive | STAT1 inh STAT3c inactive
Cc1cccc(NC2=NCC(=O)N2Cc2cccs2)c1	none
CCc1c(C)nc2ncnn2c1NCCc1ccc(Cl)cc1	STAT3 inh-1 54 | STAT3 inh-2 59 | NFkB inh STAT3ct 16 | STAT1 inh STAT3c 25
CCO/N=C(/C)c1c(O)c(C)c(-c2ccccc2)n(-c2ccccc2)c1=O	none
CC(C)C(NC(=O)c1ccc(C(C)(C)C)cc1)C(=O)Nc1cccc(S(N)(=O)=O)c1 (centres undefined)	STAT3 inh-1 44 | STAT3 inh-2 inactive | NFkB inh STAT3ct inactive | STAT1 inh STAT3c inactive
CCCNC(=O)CSCc1nc(-c2ccc(SC)cc2)oc1C	none
CC(C)CC(C(=O)Nc1ccccc1)N1C(=O)C2C3C=CC(C3)C2C1=O (centres undefined)	none (no result: NF-kB expr up)
CC(=O)Oc1ccc(/C=N/NC(=O)CCSc2ccccc2)cc1	none
Clc1ccc(COn2c(-c3ccc(Cl)cc3)nc3ccccc32)cc1	none (no result: APP 5'UTR act)
CCC(=O)Nc1nc2ccc(NC(=O)c3cc(OC)c(OC)c(OC)c3)cc2s1	none
